Here are results for four compounds from ChEMBL document CHEMBL3525985, “Regiospecificity and stereospecificity of human UDP-glucuronosyltransferases in the glucuronidation of estriol, 16-epiestriol, 17-epiestriol, and 13-epiestradiol” (Drug Metab Dispos, 2013).

Format in all cases: ADME
Series [1] deals with T1, UDP-glucuronosyltransferase 2B15 (Homo sapiens, UniProt P54855).
T1 sequence (P54855 whole entry): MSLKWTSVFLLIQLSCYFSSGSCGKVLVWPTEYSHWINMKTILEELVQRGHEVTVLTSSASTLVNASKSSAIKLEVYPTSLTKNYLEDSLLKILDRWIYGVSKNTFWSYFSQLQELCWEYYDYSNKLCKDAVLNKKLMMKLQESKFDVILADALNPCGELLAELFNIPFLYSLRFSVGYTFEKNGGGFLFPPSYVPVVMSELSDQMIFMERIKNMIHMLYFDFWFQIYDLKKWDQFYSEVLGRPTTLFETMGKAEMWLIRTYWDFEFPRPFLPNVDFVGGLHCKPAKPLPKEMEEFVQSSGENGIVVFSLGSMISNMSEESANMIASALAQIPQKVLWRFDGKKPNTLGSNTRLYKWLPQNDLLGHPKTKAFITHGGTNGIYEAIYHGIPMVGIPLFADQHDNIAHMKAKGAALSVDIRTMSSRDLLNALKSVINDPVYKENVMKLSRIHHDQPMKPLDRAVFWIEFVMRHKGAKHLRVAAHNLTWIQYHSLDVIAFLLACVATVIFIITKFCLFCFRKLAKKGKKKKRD
The experiment in a line: Drug metabolism assessed as recombinant human C-terminal His-tagged UGT2B15-mediated 13-epiestradiol-3-glucuronide/13-epiestradiol-17-glucuronide formation at 200 uM after 15 to 60 mins by HPLC analysis in presence of UDPGA. To be noted: recombinant enzyme, in the assay text read “UGT2B15-mediated” for “C-terminal His-tagged UGT2B15-mediated”. The procedure, abridged: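 UGT2B15 was a commercial enzyme without a His-tag, so rates were not normalized to expression. Screening used 200 μM substrate in triplicate, with membranes in 50 mM phosphate pH 7.4, 10 mM MgCl₂, 5 mM UDPGA and 10% DMSO. Incubation was 15–60 min at 37°C. The reaction was stopped with perchloric acid and analysed by HPLC. Controls lacked UDPGA.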

Series [2] has as its target T2, UDP-glucuronosyltransferase 2B17 (Homo sapiens, UniProt O75795).
T2 sequence (O75795 whole entry): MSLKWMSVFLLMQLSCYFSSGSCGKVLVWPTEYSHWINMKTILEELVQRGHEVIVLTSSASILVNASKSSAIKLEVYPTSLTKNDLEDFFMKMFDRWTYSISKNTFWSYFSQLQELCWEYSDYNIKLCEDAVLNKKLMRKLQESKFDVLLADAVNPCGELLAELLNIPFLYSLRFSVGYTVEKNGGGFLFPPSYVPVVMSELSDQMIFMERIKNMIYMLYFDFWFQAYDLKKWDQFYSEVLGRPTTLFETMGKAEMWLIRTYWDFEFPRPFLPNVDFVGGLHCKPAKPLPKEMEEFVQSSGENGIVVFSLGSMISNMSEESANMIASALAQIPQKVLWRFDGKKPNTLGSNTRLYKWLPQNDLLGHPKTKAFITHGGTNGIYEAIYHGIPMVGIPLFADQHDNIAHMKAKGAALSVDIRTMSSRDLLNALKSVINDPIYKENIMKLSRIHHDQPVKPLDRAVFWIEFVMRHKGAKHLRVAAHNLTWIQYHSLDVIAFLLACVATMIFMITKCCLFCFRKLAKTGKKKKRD
Put plainly: Drug metabolism assessed as recombinant human C-terminal His-tagged UGT2B17-mediated estriol-17-glucuronide formation after 15 to 60 mins by Michaelis-Menten equation analysis in presence of UDPGA. As to conditions: recombinant enzyme.

Series [3] has as its target T3, UDP-glucuronosyltransferase 2A1 (Homo sapiens, UniProt P0DTE4).
T3 sequence (P0DTE4 whole entry): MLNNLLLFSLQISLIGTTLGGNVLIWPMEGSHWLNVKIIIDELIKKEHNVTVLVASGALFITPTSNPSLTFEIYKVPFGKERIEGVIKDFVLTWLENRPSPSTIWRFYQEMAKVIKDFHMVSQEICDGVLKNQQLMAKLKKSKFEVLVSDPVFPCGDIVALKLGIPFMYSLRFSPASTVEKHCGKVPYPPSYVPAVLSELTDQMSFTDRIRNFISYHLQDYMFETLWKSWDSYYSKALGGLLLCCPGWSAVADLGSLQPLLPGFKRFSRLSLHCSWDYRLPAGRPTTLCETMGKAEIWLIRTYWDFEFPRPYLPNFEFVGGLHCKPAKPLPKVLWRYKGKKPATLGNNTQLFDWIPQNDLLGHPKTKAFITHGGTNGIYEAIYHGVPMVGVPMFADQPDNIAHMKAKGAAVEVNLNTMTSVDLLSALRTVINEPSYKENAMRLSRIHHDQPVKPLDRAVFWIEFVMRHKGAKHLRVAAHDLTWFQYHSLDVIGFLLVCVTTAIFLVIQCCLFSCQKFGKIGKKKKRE
The experiment in a line: Drug metabolism assessed as recombinant human C-terminal His-tagged UGT2A1-mediated 16-epiestriol-16-glucuronide formation after 15 to 60 mins by Michaelis-Menten equation analysis in presence of UDPGA. As to conditions: recombinant enzyme.

Series [4] can be described thus: Drug metabolism in human intestine microsomes assessed as 17-epiestriol-16-glucuronide formation after 15 to 60 mins by Michaelis-Menten equation analysis in presence of UDPGA. The procedure, abridged:
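Pooled human intestine microsomes (6 donors), 0.5 or 10 µg, with alamethicin at 5% of total protein. Incubated with 50 mM phosphate pH 7.4, 10 mM MgCl₂, 5 mM UDPGA and 10% DMSO for 15–60 min at 37°C. Each glucuronide regioisomer quantified by HPLC, in triplicate, with substrate consumption at or below 10%.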

As to `C[C@@]12CC[C@@H]3c4ccc(O)cc4CC[C@H]3[C@@H]1CC[C@@H]2O`, in series [1], the Drug metabolism result is reported as “metabolite_detected”.

Take `C[C@]12CC[C@@H]3c4ccc(O)cc4CC[C@H]3[C@@H]1C[C@@H](O)[C@@H]2O` [ESTRIOL]: in series [2], the Drug metabolism was determined as 4 pmol/min/mg.

On to `C[C@]12CC[C@@H]3c4ccc(O)cc4CC[C@H]3[C@@H]1C[C@H](O)[C@@H]2O` [EPIESTRIOL], for which, in series [3], the Drug metabolism turned out to be 260 pmol/min/mg.

Usually Km stands for the substrate concentration at which the rate is half of its maximum. In general, Vmax refers to the rate approached at saturating substrate. Regarding `C[C@]12CC[C@@H]3c4ccc(O)cc4CC[C@H]3[C@@H]1C[C@@H](O)[C@H]2O`, in series [4], the Km is 820 µM and the Vmax was determined as 266 pmol/min/mg.
